From ChEMBL document CHEMBL4342526, “Exploration of the Structural Space in 4(3H)-Quinazolinone Antibacterials” (J Med Chem, 2020) come the findings set out here.

Values after ≈ are worked out from the molar mass of the structure shown. Some results are limits rather than exact numbers.

The test system of data set [1] is Staphylococcus aureus. The experiment in a line: Antibacterial activity against clindamycin/erythromycin/spectinomycin-resistant mec-positive Staphylococcus aureus NRS70 measured after 16 to 20 hrs by microdilution method. It is filed as functional. In a few lines:
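CLSI broth microdilution; two-fold serial compound dilutions in triplicate in cation-adjusted Mueller–Hinton broth with 2% NaCl, inoculum 5 × 10^5 CFU/mL; 37 °C for 16–20 h; MIC = lowest concentration with no visible growth.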
A general note: Dilution methods test growth across graded concentrations, often in twofold steps.

The test system of the next data set is Bacillus licheniformis. Briefly: Antibacterial activity against Bacillus licheniformis ATCC 12759 measured after 16 to 20 hrs by microdilution method. Type of data set: functional. The method, boiled down:
(§1)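 CLSI broth microdilution: two-fold serial dilutions in triplicate in cation-adjusted Mueller–Hinton broth with 2% NaCl, inoculum 5 × 10^5 CFU/mL, incubated at 37 °C for 16–20 h. MIC is the lowest concentration preventing visible growth.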

In data set [2] the test system is Staphylococcus haemolyticus. Briefly: Antibacterial activity against Staphylococcus haemolyticus ATCC 29970 measured after 16 to 20 hrs by microdilution method. Type of data set: functional. In a few lines:
as §1

Data set [3] can be described thus: Elimination half life in ICR mouse at 10 mg/kg, po administered via gavage by UV-UPLC analysis. It is filed as ADME, organism-based. As to conditions: in vivo, read-out: beta t1/2 (converted).
Data set [4] in a line: Selectivity index, ratio of IC50 for human HeLa cells to MIC for clindamycin/erythromycin/spectinomycin-resistant mec-positive Staphylococcus aureus NRS70. Type of data set: toxicity. In a few lines:
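HeLa cytotoxicity by XTT assay in triplicate, IC50 by nonlinear regression; ratio IC50 over broth microdilution MIC against NRS70.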

The subject of data set [5] is Staphylococcus aureus. Briefly: Potentiation of piperacillin and tazobactam-induced bactericidal activity against methicillin resistant Staphylococcus aureus NRS70 infected in ICR mouse model of neutropenic thigh infection assessed as log reduction in bacterial count in thigh at 20 mg/kg, sc administered at 8 hrs interval for 3 times starting from 1 hr post infection and measured 24 hrs post infection. It is filed as functional. The method, boiled down: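 Neutropenic ICR mouse thigh model as above (cyclophosphamide 200 mg/kg ip days −4 and −1; NRS70 1 × 10^6 CFU/mL, 0.1 mL im right thigh); compound given with piperacillin 12 mg/kg plus tazobactam 1.5 mg/kg, sc in 10% DMSO/90% water every 8 h ×3 from 1 h; thigh CFU at 24 h; n = 8; mean ± SEM, ANOVA/Tukey.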

In another data set the test system is HeLa. The experiment in a line: Cytotoxicity against human HeLa cells assessed as reduction in cell viability measured after 16 hrs by XTT assay. Type of data set: cell-based. In a few lines:
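HeLa cells (ATCC CCL-2), run in triplicate. Viability was read by XTT, and IC50 was obtained by nonlinear regression.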
(In general: Tetrazolium assays rely on reduction of a dye to a coloured formazan, in cell work by metabolically active cells.)

The next data set has as its system Enterococcus faecalis. Briefly: Antibacterial activity against Enterococcus faecalis ATCC 29212 measured after 16 to 20 hrs by microdilution method. Type of data set: functional. The method, boiled down: as §1
For another data set, the system named is Clostridioides difficile. Briefly: Antibacterial activity against Clostridium difficile ATCC 43255 measured after 16 to 20 hrs by microdilution method. It is filed as functional.
Data set [6] can be described thus: Protein binding in human plasma at 10 uM measured after 6 hrs UV-UPLC based rapid equilibrium dialysis method. It is filed as ADME, cell-free. The method, boiled down:
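Rapid equilibrium dialysis: human plasma was cleared by centrifugation and spiked from a 1 mM DMSO stock to a final 10 μM, against 0.1 M PBS pH 7.4. Dialysis ran 6 h at 37 °C with orbital shaking. Buffer (free) and plasma (total) aliquots were mixed with internal standard in acetonitrile and measured by UPLC-UV at 285 nm. B% = (Cp−Cf)/Cp×100.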
(In equilibrium dialysis only unbound substance equilibrates across the membrane.)

In the next data set the test system is Streptococcus pneumoniae. The experiment in a line: Antibacterial activity against Streptococcus pneumoniae ATCC 49619 measured after 16 to 20 hrs by microdilution method. Type of data set: functional. The method, boiled down:
as §1

Data set [7] can be described thus: Oral bioavailability in ICR mouse at 10 mg/kg administered via gavage by UV-UPLC analysis. Type of data set: ADME, organism-based. The following applies: in vivo.
The nature of data set [8]: AUC (0 to infinity) in ICR mouse at 10 mg/kg, po administered via gavage by UV-UPLC analysis. Type of data set: ADME, organism-based. Also on record: dose 10 mg/kg, route oral, time infinity. As to conditions: in vivo.

Take `N#Cc1ccc(/C=C/c2nc3ccccc3c(=O)n2-c2cc(C(=O)O)ccc2F)cc1`: the MIC (as a rule, the least concentration at which growth counts as inhibited) in the data set on Staphylococcus aureus [1] was 0.5 µg/mL (≈ 1.22 µM); in the data set on Bacillus licheniformis, more than 128 µg/mL; in [2], 4 µg/mL (≈ 9.72 µM); in the data set on Enterococcus faecalis, more than 128 µg/mL; against Clostridioides difficile, 128 µg/mL (≈ 311 µM); against Streptococcus pneumoniae it was 8 µg/mL (≈ 19.4 µM). Further, the half-life in data set [3] is 11.2 h. Besides, the selectivity ratio in [4] turned out to be 124. Besides, in the data set with Staphylococcus aureus [5], the “log(activity)” value was determined as 0.75. Moreover, the IC50 – broadly, the midpoint of a concentration-inhibition curve – with HeLa was 62 µg/mL (≈ 151 µM). Also, the PPB in data set [6] is listed as 95.4%. The same compound yielded a F in data set [7] of 65%. For the same compound, the AUC(0-inf) – broadly, the area under the concentration-time curve extrapolated to infinity – in data set [8] was 16800 ng·h/mL.
